Source: ChEMBL document CHEMBL1141088, “A new pyridazine series of GABAA alpha5 ligands” (J Med Chem, 2005)

Experiment: Low volume of distribution of compound determined after iv administration at 1 mg/kg dose as a solution(1 mg/mL) in a PEG 300:H2O(3:1)
Assay type: ADME, organism-based
Parameters: dose 1 mg/kg, route intravenous
Details: rat, in vivo, read-out: Vdss
How it was run: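 Single rat, cannulated, given 100 units heparin, recovered 48 h, fasted overnight. Dosed 1 mg/kg iv bolus (1 mL/kg) in PEG 300:water 3:1. Serial blood sampled to 6 h and plasma analysed by LC-MS/MS with diazepam internal standard. Cl in mL/min/kg from plasma, T1/2 in hours from 1–3 h data, Vdss in L/kg.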

Vd: 1.5 L/kg
Structure (SMILES): N#Cc1cccc(-c2cnnc(-c3ccccc3)c2)c1
